ChEMBL document CHEMBL1125136, “Quinolone antibacterial agents substituted at the 7-position with spiroamines. Synthesis and structure-activity relationships” (1990)
In brackets after ≈: the same amount, converted by molar mass.

How the values were obtained:
Staphylococcus aureus [1] = experiment: Evaluated for minimum inhibitory concentration against […] bacteria Staphylococcus aureus UC-76; assay type: functional
Summary of the method: (§1)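 Broth microdilution MIC by standard technique. Values come from duplicate experiments and are stated as accurate to ±50%.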

Enterobacter cloacae = experiment: Evaluated for minimum inhibitory concentration against gram-negative bacteria Enterobacter cloacae HA 2646; assay type: functional
Pseudomonas aeruginosa [2] = experiment: Evaluated for minimum inhibitory concentration against gram-negative bacteria Pseudomonas aeruginosa UI-18; assay type: functional; summary of the method: as §1
Enterococcus faecalis = experiment: Evaluated for minimum inhibitory concentration against gram-positive bacteria Staphylococcus faecalis MGH-2
[3] = Evaluated for minimum inhibitory concentration against […] bacteria […] SV-1; assay type: functional; summary of the method: as §1
Staphylococcus aureus [4] = experiment: Evaluated for minimum inhibitory concentration against […] bacteria Staphylococcus aureus H228; assay type: functional; summary of the method: as §1
Klebsiella pneumoniae = experiment: Evaluated for minimum inhibitory concentration against gram-negative bacteria Klebsiella pneumoniae MGH-2; assay type: functional; summary of the method: as §1
Escherichia coli [5] = experiment: Evaluated for minimum inhibitory concentration against gram-negative bacteria Escherichia coli Vogel; assay type: functional; summary of the method: as §1
Streptococcus pyogenes [6] = experiment: Evaluated for minimum inhibitory concentration against gram-positive bacteria Streptococcus pyogenes C203
Escherichia coli [7] = experiment: Evaluated for minimum concentration needed to produce linear DNA at an intensity relative to oxolinic acid at 10 mg/mL. by gyrase mediated cleavage of DNA in Escherichia coli 560.; assay type: functional; conditions: read-out: MIC
Pseudomonas = experiment: Evaluated for minimum inhibitory concentration against gram-negative bacteria Pseudomonas rettgeri H1771; assay type: functional; summary of the method: as §1
Escherichia coli [8] = experiment: In vivo protective dose was determined in mouse protection assay in Escherichia coli Vogel after subcutaneous administration; assay type: functional; conditions: sc, read-out: PD50
Summary of the method: (§2)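 Female Charles River CD-1 mice were given an acute, lethal, systemic infection. A single dose of compound was given at the time of challenge, by the route stated in the line, with 16 animals per dose level. The read-out is the median protective dose (PD50, mg/kg). Per the footnote, values come from 16 animals per test, with a mean variation of ±34%.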

Streptococcus pneumoniae [9] = experiment: In vivo protective dose was determined against Streptococcus pneumoniae SV-1 after subcutaneous administration; conditions: sc, read-out: PD50
Pseudomonas aeruginosa [10] = experiment: In vivo protective dose was determined against Pseudomonas aeruginosa UI-18. after subcutaneous administration; assay type: functional; conditions: sc, read-out: PD50; summary of the method: as §2
Streptococcus pyogenes [11] = experiment: In vivo protective dose was determined against Streptococcus pyogenes after subcutaneous administration; conditions: sc, read-out: PD50
Escherichia coli [12] = experiment: In vivo protective dose for mouse protection assay in Escherichia coli Vogel after peroral administration; assay type: functional; conditions: po, read-out: PD50; summary of the method: as §2
Streptococcus pyogenes [13] = experiment: In vivo protective dose was determined against Streptococcus pyogenes after peroral administration; conditions: po, read-out: PD50
Staphylococcus aureus [14] = experiment: In vivo protective dose was determined against Staphylococcus aureus VC76 after peroral administration; assay type: functional; conditions: po, read-out: PD50; summary of the method: as §2
Staphylococcus aureus [15] = experiment: In vivo protective dose was determined against Staphylococcus aureus VC76. after subcutaneous administration; assay type: functional; conditions: sc, read-out: PD50; summary of the method: as §2
Pseudomonas aeruginosa [16] = experiment: In vivo protective dose was determined against Pseudomonas aeruginosa UI-18. after peroral administration; assay type: functional; conditions: po, read-out: PD50; summary of the method: as §2
Streptococcus pneumoniae [17] = experiment: In vivo protective dose was determined against Streptococcus pneumoniae SV-1 after peroral administration; conditions: po, read-out: PD50

Row | Compound | MIC (Staphylococcus aureus [1]) [µg/mL] | MIC (Enterobacter cloacae) [µg/mL] | MIC (Pseudomonas aeruginosa [2]) [µg/mL] | MIC (Enterococcus faecalis) [µg/mL] | MIC [3] [µg/mL] | MIC (Staphylococcus aureus [4]) [µg/mL] | MIC (Klebsiella pneumoniae) [µg/mL] | MIC (Escherichia coli [5]) [µg/mL] | MIC (Streptococcus pyogenes [6]) [µg/mL] | minimum concentration for gyrase-mediated DNA cleavage (Escherichia coli [7]) [µg/mL] | MIC (Pseudomonas) [µg/mL] | ED50 (Escherichia coli [8]) [mg/kg] | ED50 (Escherichia coli [12]) [mg/kg] | also measured
1 | CCn1cc(C(=O)O)c(=O)c2cc(F)c(N3CCNCC3)cc21 [NORFLOXACIN] | 0.4 (≈ 1.25 µM) | 0.1 (≈ 0.313 µM) | 0.8 (≈ 2.51 µM) | 3.1 (≈ 9.71 µM) | 3.1 (≈ 9.71 µM) | 3.1 (≈ 9.71 µM) | 0.2 (≈ 0.626 µM) | 0.1 (≈ 0.313 µM) | 3.1 (≈ 9.71 µM) | 5.2 | 0.2 (≈ 0.626 µM) | – | – | –
2 | CCNCC1CCN(c2c(F)cc3c(=O)c(C(=O)O)cn(CC)c3c2F)C1 (stereo not drawn) [MERAFLOXACIN] | 0.05 (≈ 0.132 µM) | 0.2 (≈ 0.527 µM) | 1.6 (≈ 4.22 µM) | 0.1 (≈ 0.264 µM) | 0.1 (≈ 0.264 µM) | 0.1 (≈ 0.264 µM) | 0.2 (≈ 0.527 µM) | 0.1 (≈ 0.264 µM) | 0.1 (≈ 0.264 µM) | 2.5 | 0.4 (≈ 1.05 µM) | – | – | –
3 | CC1COc2c(N3CCC4(CCN(C)C4)C3)c(F)cc3c(=O)c(C(=O)O)cn1c23 (stereo not drawn) | 0.006 (≈ 0.0149 µM) | 0.2 (≈ 0.498 µM) | 0.8 (≈ 1.99 µM) | 0.1 (≈ 0.249 µM) | 0.2 (≈ 0.498 µM) | 0.1 (≈ 0.249 µM) | 0.1 (≈ 0.249 µM) | 0.025 (≈ 0.0623 µM) | 0.1 (≈ 0.249 µM) | 1 | 0.4 (≈ 0.996 µM) | 4.5 | 14 | ED50 (Streptococcus pneumoniae [9]): 11.5 mg/kg; ED50 (Pseudomonas aeruginosa [10]): 56 mg/kg; ED50 (Streptococcus pyogenes [11]): 6 mg/kg; ED50 (Streptococcus pyogenes [13]): 31 mg/kg; ED50 (Staphylococcus aureus [14]): 12.5 mg/kg; ED50 (Staphylococcus aureus [15]): 2.1 mg/kg; ED50 (Pseudomonas aeruginosa [16]): 200 mg/kg; ED50 (Streptococcus pneumoniae [17]): 63 mg/kg
4 | CC1COc2c(N3CCN(C)CC3)c(F)cc3c(=O)c(C(=O)O)cn1c23 (stereo not drawn) [OFLOXACIN] | 0.4 (≈ 1.11 µM) | 0.1 (≈ 0.277 µM) | 1.6 (≈ 4.43 µM) | 6.3 (≈ 17.4 µM) | 0.4 (≈ 1.11 µM) | 3.1 (≈ 8.58 µM) | 0.2 (≈ 0.553 µM) | 0.2 (≈ 0.553 µM) | 3.1 (≈ 8.58 µM) | 6.2 | 0.4 (≈ 1.11 µM) | – | – | –
5 | CCn1cc(C(=O)O)c(=O)c2cc(F)c(N3CCC4(CCN(C)C4)C3)cc21 (stereo not drawn) | 0.1 (≈ 0.268 µM) | 0.2 (≈ 0.536 µM) | 3.1 (≈ 8.3 µM) | 0.4 (≈ 1.07 µM) | 0.4 (≈ 1.07 µM) | 0.8 (≈ 2.14 µM) | 0.8 (≈ 2.14 µM) | 0.2 (≈ 0.536 µM) | 0.4 (≈ 1.07 µM) | 5 | 3.1 (≈ 8.3 µM) | – | – | –
6 | CCn1cc(C(=O)O)c(=O)c2cc(F)c(N3CCC4(CCNC4)C3)nc21.Cl (stereo not drawn) | 0.4 | 0.8 | 0.8 | 1.6 | 0.8 | 3.1 | 3.1 | 0.8 | 0.2 | 5 | 12.5 | 28 | > 100 | –
7 | CCN1CCC2(CCN(c3c(F)cc4c(=O)c(C(=O)O)cn(CC)c4c3F)C2)C1 (stereo not drawn) | 0.1 (≈ 0.247 µM) | 0.4 (≈ 0.987 µM) | 3.1 (≈ 7.65 µM) | 0.2 (≈ 0.493 µM) | 0.8 (≈ 1.97 µM) | 0.2 (≈ 0.493 µM) | 0.2 (≈ 0.493 µM) | 0.2 (≈ 0.493 µM) | 0.4 (≈ 0.987 µM) | 5 | 1.6 (≈ 3.95 µM) | 6 | 13 | ED50 (Streptococcus pneumoniae [9]): 43 mg/kg; ED50 (Pseudomonas aeruginosa [10]): 180 mg/kg; ED50 (Streptococcus pyogenes [11]): 38 mg/kg; ED50 (Streptococcus pyogenes [13]): 70 mg/kg; ED50 (Pseudomonas aeruginosa [16]): > 100 mg/kg; ED50 (Streptococcus pneumoniae [17]): 68 mg/kg
8 | NC1CCN(c2c(F)cc3c(=O)c(C(=O)O)cn(C4CC4)c3c2F)C1 (stereo not drawn) | 0.025 (≈ 0.0716 µM) | 0.025 (≈ 0.0716 µM) | 0.1 (≈ 0.286 µM) | 0.05 (≈ 0.143 µM) | 0.05 (≈ 0.143 µM) | 0.05 (≈ 0.143 µM) | 0.025 (≈ 0.0716 µM) | 0.013 (≈ 0.0372 µM) | 0.25 (≈ 0.716 µM) | 0.1 | 0.05 (≈ 0.143 µM) | – | – | –
9 | O=C(O)c1cn(C2CC2)c2cc(N3CCNCC3)c(F)cc2c1=O [CIPROFLOXACIN] | 0.1 (≈ 0.302 µM) | – | 0.1 (≈ 0.302 µM) | 0.4 (≈ 1.21 µM) | 0.4 (≈ 1.21 µM) | 1.6 (≈ 4.83 µM) | 0.025 (≈ 0.0754 µM) | 0.025 (≈ 0.0754 µM) | 0.2 (≈ 0.604 µM) | – | 0.025 (≈ 0.0754 µM) | – | – | –
10 | CCNCC1CCN(c2c(F)cc3c(=O)c(C(=O)O)cn(C4CC4)c3c2F)C1 (stereo not drawn) [PD-117558] | 0.006 (≈ 0.0153 µM) | 0.1 (≈ 0.255 µM) | 0.4 (≈ 1.02 µM) | 0.025 (≈ 0.0639 µM) | 0.025 (≈ 0.0639 µM) | 0.025 (≈ 0.0639 µM) | 0.1 (≈ 0.255 µM) | 0.05 (≈ 0.128 µM) | 0.025 (≈ 0.0639 µM) | 0.25 | 0.2 (≈ 0.511 µM) | – | – | –
